Measurements from ChEMBL document CHEMBL4396918, “Identification of a potent small-molecule inhibitor of bacterial DNA repair that potentiates quinolone antibiotic activity in methicillin-resistant Staphylococcus aureus” (Bioorg Med Chem, 2019).
Calls of active or inactive are those of the source. The calls are words filed in the database; no cut-off is given here.

What was measured:
Escherichia coli = assay: Inhibition of Escherichia coli DNA topoisomerase IV using supercoiled pQE80L as substrate at 12.5 uM incubated for 30 mins by ethidium bromide staining-based agarose gel electrophoresis method
[1] = target: T1, DNA gyrase (Escherichia coli) (UniProt P0AES6+P0AES4); assay: Inhibition of Escherichia coli DNA gyrase (A2B2 tetramer) assessed as Fraction supercoiled at 12.5 uM using relaxed pBR322 as substrate preincubated for 30 mins followed by enzyme addition by SYBR staining-based agarose gel electrophoresis method; type: protein-complex assay
In short: (§1)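 Supercoiling of relaxed pBR322 by DNA gyrase, with products (relaxed, […], supercoiled) resolved by agarose gel electrophoresis. Supercoiled fraction quantified by densitometry. Mean ± SEM of 3 technical replicates.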

[2] = target: T1, DNA gyrase (Escherichia coli); assay: Inhibition of Escherichia coli DNA gyrase (A2B2 tetramer) at 12.5 uM using relaxed pBR322 as substrate preincubated for 30 mins followed by enzyme addition by SYBR staining-based agarose gel electrophoresis method; type: protein-complex assay; in short: as §1
Staphylococcus aureus [3] = assay: Potentiation of ciprofloxacin-induced antibacterial activity against methicillin resistant Staphylococcus aureus USA300 JE2 assessed as fold reduction in ciprofloxacin EC50 incubated for 18 hrs in presence of 0.5 times MIC ciprofloxacin by broth microdilution method relative to ciprofloxacin; type: functional
[4] = Ratio of EC50 for antibacterial activity against Escherichia coli K-12 BW25113 to EC50 for Staphylococcus aureus SH1000; type: functional
[5] = Inhibition of N-terminal strep2-tagged AddA (unknown origin) expressed in Escherichia coli BL21 cells transformed with pET28 plasmid by Western blot based pull down assay
In short: (§2)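 Pulldown from E. coli SoluBL21 expressing StrepII-tagged AddA and His6-tagged AddB from pET28b+, induced overnight at 16 °C. Lysates were obtained by sonication and incubated with compound-functionalized Sepharose or DMSO-treated, Tris-quenched control beads. Beads were washed three times in lysis buffer and eluted in SDS-PAGE sample buffer. Western blots used anti-His6 and anti-StrepII detection.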

[6] = Inhibition of N-terminal his6-tagged AddB (unknown origin) expressed in Escherichia coli BL21 cells transformed with pET28 plasmid by Western blot based pull down assay; in short: as §2
Staphylococcus aureus [7] = assay: Synergistic antibacterial activity against Staphylococcus aureus USA300 JE2 assessed as ciprofloxacin dose reduction index at 100 uM at 1:1 test compound to ciprofloxacin measured every 30 mins for 17 hrs; type: functional
In short: (§3)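 OD600 recorded over 17 h at 37 °C. Exponential-phase growth rate used for dose–response EC50 fitting. Combination index and dose-reduction index calculated by the Chou–Talalay method versus fraction affected.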

[8] = tested on: Staphylococcus aureus subsp. aureus USA300; assay: Inhibition of AddAB in Staphylococcus aureus USA300 JE2 transformed with pCN34 PrecA-gfp reporter plasmid assessed as inhibition of SOS response by measuring reduction in green fluorescence per cell at 66 uM measured at 15 mins interval for 17 hrs by GFP reporter gene assay
In short: (§4)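 S. aureus JE2 carrying a recA-promoter GFP reporter. […] Cell number was read as OD600 and SOS activation as GFP fluorescence, then normalized as fluorescence per cell. Mean ± SEM, n = 3 biological replicates.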

[9] = tested on: Staphylococcus aureus subsp. aureus USA300; assay: Inhibition of AddAB in Staphylococcus aureus USA300 JE2 transformed with pCN34 PrecA-gfp reporter plasmid assessed as decrease in cell number at 66 uM measured at 15 mins interval for 17 hrs by GFP reporter gene assay; in short: as §4
Staphylococcus aureus [10] = assay: Synergistic antibacterial activity against Staphylococcus aureus USA300 JE2 assessed as dose reduction index at 100 uM at 1:1 test compound to ciprofloxacin measured every 30 mins for 17 hrs; type: functional; in short: as §3
Staphylococcus aureus [11] = assay: Synergistic antibacterial activity against Staphylococcus aureus USA300 JE2 assessed as ciprofloxacin dose reduction index at 100 uM at 1:2 test compound to ciprofloxacin measured every 30 mins for 17 hrs; type: functional; in short: as §3
Staphylococcus aureus [12] = assay: Synergistic antibacterial activity against Staphylococcus aureus USA300 JE2 assessed as dose reduction index at 100 uM at 1:2 test compound to ciprofloxacin measured every 30 mins for 17 hrs; type: functional; in short: as §3
[13] = tested on: Staphylococcus aureus subsp. aureus USA300; details: JE2, 66 uM

Row | SMILES | fold change (FC) (Staphylococcus aureus [3]) | Ratio EC50 [4] | further results
1 | CCn1cc(C(=O)O)c(=O)c2cnc(N3CCN(C(=O)Nc4ccccc4)CC3)nc21 | >4 | – | inhibition (Escherichia coli): inactive; Ratio [1]: 1.1; inhibition [2]: inactive
2 | O=C(O)c1cn(C2CC2)c2cc(N3CCN(C(=S)Nc4ccc([N+](=O)[O-])cc4)CC3)c(F)cc2c1=O | 20 | – | –
3 | O=C(O)c1cn(C2CC2)c2cc(N3CCN(C(=S)Nc4cc(Cl)cc(Cl)c4)CC3)c(F)cc2c1=O | >3 | 2 - 5 | –
4 | O=C(O)c1cn(C2CC2)c2cc(N3CCN(C(=S)Nc4cccc([N+](=O)[O-])c4)CC3)c(F)cc2c1=O | >4 | – | –
5 | O=C(O)c1cn(C2CC2)c2cc(N3CCN(C(=O)Nc4ccccc4)CC3)c(F)cc2c1=O | – | – | inhibition [5]: inactive; inhibition [6]: inactive
6 | O=C(O)c1cn(C2CC2)c2cc(N3CCN(C(=S)Nc4cccc(F)c4)CC3)c(F)cc2c1=O | >3 | 2 - 5 | –
7 | O=C(O)c1cn(C2CC2)c2cc(N3CCN(C(=S)Nc4ccc(C(F)(F)F)cc4)CC3)c(F)cc2c1=O | >3 | 2 - 5 | inhibition (Escherichia coli): inactive; Activity_index (Staphylococcus aureus [7]): 2.9; inhibition [5]: Active; Ratio [1]: 1.2; inhibition [2]: inactive; inhibition [6]: Active; inhibition [8]: Active; inhibition [9]: Active
8 | CCn1cc(C(=O)O)c(=O)c2cnc(N3CCN(C(=S)Nc4ccc(C(F)(F)F)cc4)CC3)nc21 | >4 | >10 | –
9 | O=C(O)c1cn(C2CC2)c2cc(N3CCN(C(=S)Nc4cccc(Cl)c4)CC3)c(F)cc2c1=O | >3 | 2 - 5 | –
10 | CCn1cc(C(=O)O)c(=O)c2cnc(N3CCN(C(=S)Nc4cccc(C(F)(F)F)c4)CC3)nc21 | >4 | >10 | inhibition (Escherichia coli): inactive; Activity_index (Staphylococcus aureus [7]): 1.8; Ratio [1]: 1.1; inhibition [2]: inactive; Activity_index (Staphylococcus aureus [10]): 2.2
11 | CCn1cc(C(=O)O)c(=O)c2cnc(N3CCN(C(=S)Nc4cccc(Cl)c4)CC3)nc21 | >4 | >10 | Activity_index (Staphylococcus aureus [11]): 2.2; Ratio [1]: 1.1; inhibition [2]: inactive; Activity_index (Staphylococcus aureus [12]): 2
12 | O=C(O)c1cn(C2CC2)c2cc(N3CCNCC3)c(F)cc2c1=O | – | – | inhibition (Escherichia coli): Active; inhibition [13]: Active; inhibition [9]: Active
13 | CCn1cc(C(=O)O)c(=O)c2cnc(N3CCN(C(=S)Nc4cc(C(F)(F)F)cc(C(F)(F)F)c4)CC3)nc21 | >4 | >10 | –
14 | CCn1cc(C(=O)O)c(=O)c2cnc(N3CCN(C(=S)Nc4cccc(F)c4)CC3)nc21 | >4 | >10 | –
15 | O=C(O)c1cn(C2CC2)c2cc(N3CCN(C(=S)Nc4cc(C(F)(F)F)cc(C(F)(F)F)c4)CC3)c(F)cc2c1=O | >4 | – | –
16 | CCn1cc(C(=O)O)c(=O)c2cnc(N3CCN(C(=S)Nc4cc(Cl)cc(Cl)c4)CC3)nc21 | >4 | >50 | –
17 | O=C(O)c1cn(C2CC2)c2cc(N3CCN(C(=S)Nc4cccc(C(F)(F)F)c4)CC3)c(F)cc2c1=O | >3 | 2 - 5 | –
